ChEMBL document CHEMBL4152330, “Arylamino containing hydroxamic acids as potent urease inhibitors for the treatment of Helicobacter pylori infection” (Eur J Med Chem, 2018)
Active and inactive are the calls of the source. The rule behind the calls is not given here.

Assays:
[1] = biological target: T1, Urease subunit alpha/Urease subunit beta (Helicobacter pylori (strain ATCC 700392 / 26695) (Campylobacterpylori)) (UniProt P69996+P14916); experiment: Ratio of IC50 for Helicobacter pylori ATCC 43504 urease under cell free condition to IC50 for urease in intact Helicobacter pylori ATCC 43504; assay type: protein-complex assay; settings: Helicobacter pylori NCTC 11637 = CCUG 17874 = ATCC 43504
T1 sequence (P14916 whole entry, looked up): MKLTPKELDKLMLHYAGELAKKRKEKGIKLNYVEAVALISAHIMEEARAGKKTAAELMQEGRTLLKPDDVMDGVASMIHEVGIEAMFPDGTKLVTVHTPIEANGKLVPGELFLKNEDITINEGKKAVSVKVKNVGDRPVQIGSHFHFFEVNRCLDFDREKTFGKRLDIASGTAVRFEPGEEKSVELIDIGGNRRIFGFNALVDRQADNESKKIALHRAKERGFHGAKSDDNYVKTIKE
T1 sequence (P69996 whole entry, looked up): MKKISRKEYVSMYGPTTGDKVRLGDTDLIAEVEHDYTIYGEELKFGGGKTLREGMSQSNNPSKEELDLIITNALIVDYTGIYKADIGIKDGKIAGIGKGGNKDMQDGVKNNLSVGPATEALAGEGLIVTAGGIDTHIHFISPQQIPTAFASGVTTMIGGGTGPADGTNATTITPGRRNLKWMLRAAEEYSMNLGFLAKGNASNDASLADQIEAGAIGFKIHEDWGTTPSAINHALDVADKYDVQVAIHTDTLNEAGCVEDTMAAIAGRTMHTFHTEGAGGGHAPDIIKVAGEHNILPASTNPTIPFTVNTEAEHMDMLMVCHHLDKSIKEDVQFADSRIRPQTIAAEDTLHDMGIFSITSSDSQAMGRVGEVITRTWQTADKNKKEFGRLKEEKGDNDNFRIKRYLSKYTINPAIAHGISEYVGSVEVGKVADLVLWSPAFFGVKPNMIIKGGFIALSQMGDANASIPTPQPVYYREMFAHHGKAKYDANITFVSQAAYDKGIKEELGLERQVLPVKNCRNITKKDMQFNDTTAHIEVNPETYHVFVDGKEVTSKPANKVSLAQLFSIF
Procedure, shortened: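 Cell-free arm: desalted crude H. pylori urease lysate (10 U) was preincubated with compound for 1.5 h at room temperature. Intact-cell arm: the same set-up with H. pylori cell suspension (4.0 × 10^7 CFU/mL) in place of the enzyme. Ammonia was measured by the indophenol method in both arms.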

[2] = biological target: T2, Urease subunit alpha/Urease subunit beta (Helicobacter pylori (strain ATCC 700392 / 26695) (Campylobacterpylori), UniProt P69996); experiment: Inhibition of Helicobacter pylori ATCC 43504 urease assessed as reduction in ammonia production preincubated for 1.5 hrs under cell free condition by indophenol method; assay type: protein-complex assay, Helicobacter pylori NCTC 11637 = CCUG 17874 = ATCC 43504
T2 sequence (P69996 whole entry): as the sequence (P69996 whole entry, looked up) above
T2 sequence (P14916 whole entry, further chain): as the sequence (P14916 whole entry, looked up) above
Procedure, shortened: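 Crude urease from sonicated ATCC 43504 cells (grown microaerobically in Brucella broth with 10% sheep blood), desalted on Sephadex G-25 and stored in 50% glycerol at 4 °C. Enzyme (10U) pre-incubated with test compound 1.5 h at room temperature. Ammonia production read by Weatherburn indophenol method.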

[3] = biological target: T2, Urease subunit alpha/Urease subunit beta; experiment: Inhibition of urease in Helicobacter pylori ATCC 43504 assessed as reduction in ammonia production preincubated for 1.5 hrs by indophenol method; assay type: protein-complex assay, Helicobacter pylori NCTC 11637 = CCUG 17874 = ATCC 43504
Procedure, shortened: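 Crude urease was prepared from H. pylori harvested from broth, PBS-washed, frozen at -80 °C, sonicated with protease inhibitors, centrifuged, desalted on Sephadex G-25 and stored in 50% glycerol at 4 °C. Enzyme (10 U) was preincubated with test compound for 1.5 h at room temperature. Ammonia production was read by the Weatherburn indophenol method.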

[4] = biological target: T1, Urease subunit alpha/Urease subunit beta (Helicobacter pylori (strain ATCC 700392 / 26695) (Campylobacterpylori)); experiment: Potency index, ratio of AHA IC50 to compound IC50 for Helicobacter pylori ATCC 43504 urease assessed as reduction in ammonia production preincubated for 1.5 hrs under cell free condition by indophenol method; assay type: protein-complex assay; settings: Helicobacter pylori NCTC 11637 = CCUG 17874 = ATCC 43504
[5] = biological target: T2, Urease subunit alpha/Urease subunit beta; experiment: Mixed type non-competitive inhibition of urease in Helicobacter pylori ATCC 43504 assessed as reduction in ammonia production preincubated for 1.5 hrs by indophenol method; assay type: protein-complex assay, Helicobacter pylori NCTC 11637 = CCUG 17874 = ATCC 43504
Procedure, shortened: (§1)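 Crude H. pylori ATCC 43504 urease with compound pre-incubated 1.5 h at room temperature, then ammonia production velocity measured by indophenol method across a urea concentration gradient at each fixed inhibitor concentration. V–[S] data fitted nonlinearly to assign inhibition type. Fitting constants plotted linearly against [I]; Ki and K'i taken from X-axis intercepts. Triplicate.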

[6] = tested on: Helicobacter pylori; experiment: Antibacterial activity against Helicobacter pylori ATCC 43504 infected in Kunming mouse assessed as bacterial eradication at 16 mg/kg, po bid treated for 14 days relative to control; assay type: functional, NCTC 11637 = CCUG 17874 = ATCC 43504
Procedure, shortened: (§2)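 Mice (18–22 g) fasted 4 h, then given 0.2 mol/L NaHCO3 intragastrically. Fifteen min later they were inoculated intragastrically with H. pylori (1 × 10^9 cfu/mL), once daily for a week. Three weeks later mice were randomized (n=13/group). Compound in 0.5% CMC-Na was given intragastrically at 8:00 and 18:00 daily for 14 days. Eradication was compared with an untreated infected model group.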

[7] = tested on: Helicobacter pylori; experiment: Antibacterial activity against Helicobacter pylori ATCC 43504 infected in Kunming mouse assessed as bacterial eradication at 32 mg/kg, po bid treated for 14 days relative to control; assay type: functional, NCTC 11637 = CCUG 17874 = ATCC 43504; procedure, shortened: as §2
[8] = Acute toxicity in po dosed Kunming mouse assessed as induction of mortality administered as single dose and measured after 14 days; assay type: organism-based; settings: in vivo
Procedure, shortened: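 Male and female adult KM mice, 18–22 g, n=10 per group. Single intragastric dose of 500, 1000, 2000, 3000 or 5000 mg/kg in 0.5% CMC-Na, 200 μL per mouse; controls received vehicle alone. Mortality recorded over 14 days. LD50 estimated by probit analysis.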

[9] = tested on: Helicobacter pylori; experiment: Antibacterial activity against Helicobacter pylori ATCC 43504 infected in Kunming mouse assessed as bacterial eradication at 64 mg/kg, po bid treated for 14 days relative to control; assay type: functional, NCTC 11637 = CCUG 17874 = ATCC 43504; procedure, shortened: as §2
[10] = tested on: Helicobacter pylori; experiment: Antibacterial activity against Helicobacter pylori ATCC 43504 infected in Kunming mouse assessed as reduction in gastric mucosa injury in mouse stomach at 32 mg/kg, po bid treated for 14 days by hematoxylin and eosin staining based assay; assay type: functional, organism-based; settings: NCTC 11637 = CCUG 17874 = ATCC 43504
Procedure, shortened: (§3)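 KM mice (18–22 g) were pretreated with NaHCO3 and infected intragastrically with H. pylori (1 × 10^9 cfu/mL) daily for one week. After three weeks, groups (n=13) received compound in 0.5% CMC-Na intragastrically b.i.d. for 14 days. Part of each stomach was fixed in 4% paraformaldehyde, paraffin-embedded and cut at 3.0 µm to assess gastric mucosal lesions against an untreated infected model.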

[11] = biological target: T2, Urease subunit alpha/Urease subunit beta; experiment: Mixed type non-competitive inhibition of urease in Helicobacter pylori ATCC 43504 assessed as enzyme-substrate-inhibitor complex constant preincubated for 1.5 hrs by indophenol method; assay type: protein-complex assay, Helicobacter pylori NCTC 11637 = CCUG 17874 = ATCC 43504; procedure, shortened: as §1
[12] = tested on: Helicobacter pylori; experiment: Antibacterial activity against Helicobacter pylori ATCC 43504 infected in Kunming mouse assessed as reduction in gastric mucosa injury in mouse stomach at 16 mg/kg, po bid treated for 14 days by hematoxylin and eosin staining based assay; assay type: functional, organism-based; settings: NCTC 11637 = CCUG 17874 = ATCC 43504; procedure, shortened: as §3
[13] = tested on: Helicobacter pylori; experiment: Antibacterial activity against Helicobacter pylori ATCC 43504 infected in Kunming mouse assessed as bacterial eradication at 128 mg/kg, po bid treated for 14 days relative to control; assay type: functional, NCTC 11637 = CCUG 17874 = ATCC 43504; procedure, shortened: as §2

Compound	Ratio IC50 [1]	IC50 [2] [µM]	other results
COc1ccc(NCC(=O)NO)cc1	46 to 110	69.8	
O=C(CCNc1c(Cl)cccc1Cl)NO	46 to 110	25	
O=C(CNc1cccc(Br)c1)NO	46 to 110	0.86	IC50 [3]: 48.1 µM; Ratio IC50 [4]: 2 to 24
O=C(CNc1cccc([N+](=O)[O-])c1)NO	46 to 110	8.21	
O=C(CNc1c(Cl)cccc1Cl)NO	46 to 110	191	
COc1ccccc1NCCC(=O)NO	46 to 110	1.64	
O=C(CNc1cc(F)cc(F)c1)NO	46 to 110	5.11	
O=C(CNc1cccc(Cl)c1Cl)NO	46 to 110	14.8	
O=C(CNc1ccccc1Cl)NO	46 to 110	58.9	
COc1cc(NCC(=O)NO)cc(OC)c1	46 to 110	2.28	
O=C(CCNc1ccccc1Br)NO	46 to 110	0.13	IC50 [3]: 14.5 µM
O=C(CN1CCCc2ccccc21)NO	46 to 110	71.1	
O=C(CNc1ccccc1)NO	46 to 110	4.67	
O=C(CCNc1cccc([N+](=O)[O-])c1)NO	46 to 110	5.1	
O=C(CNc1ccc(Br)cc1)NO	46 to 110	2.01	Ratio IC50 [4]: 2 to 24
O=C(CCNc1cccc(Cl)c1Cl)NO	46 to 110	3.83	
O=C(CCNc1ccc(F)cc1)NO	46 to 110	0.18	IC50 [3]: 17.9 µM
Cc1cc(C)cc(NCCC(=O)NO)c1	46 to 110	2.93	
O=C(CCNc1cc(F)cc(F)c1)NO	46 to 110	1.52	
O=C(CNc1ccc(Cl)cc1Cl)NO	46 to 110	66.1	
O=C(CCNc1cc(Cl)ccc1Cl)NO	46 to 110	0.45	IC50 [3]: 29.5 µM

Compound	Ratio IC50 [1]	IC50 [2] [µM]	other results
O=C(CCNc1ccc(Cl)cc1Cl)NO	46 to 110	0.018	Ki [5]: 0.442 µM; Activity [6]: 92.3%; IC50 [3]: 0.14 µM; Activity [7]: 100%; LD50 at 336 h [8]: 3130 mg/kg; Ratio IC50 [4]: > 1500; Activity [9]: 100%; Activity [10]: Active; Ki [11]: 0.0602 µM; Activity [12]: Active
O=C(CNc1ccc(Cl)c(Cl)c1)NO	46 to 110	0.76	IC50 [3]: 41.6 µM
O=C(CCNc1ccccc1)NO	46 to 110	1.22	
O=C(CCNc1ccccc1[N+](=O)[O-])NO	46 to 110	10.5	
O=C(CNc1cccc(Cl)c1)NO	46 to 110	1.15	
O=C(CCN1CCCc2ccccc21)NO	46 to 110	21.1	
O=C(CNc1ccccc1Br)NO	46 to 110	12.3	Ratio IC50 [4]: 2 to 24
O=C(CNc1cc(Cl)ccc1Cl)NO	46 to 110	1.64	
O=C(CCNc1ccc([N+](=O)[O-])cc1)NO	46 to 110	1.23	
COc1ccccc1NCC(=O)NO	46 to 110	152	
O=C(CNc1cc(Cl)cc(Cl)c1)NO	46 to 110	0.13	Ki [5]: 1.66 µM; IC50 [3]: 16.9 µM; Ki [11]: 0.315 µM
O=C(CCNc1ccccc1Cl)NO	46 to 110	0.055	IC50 [3]: 5.91 µM; Activity [7]: 84.6%; LD50 at 336 h [8]: 3350 mg/kg; Activity [9]: 92.3%; Activity [10]: Active; Activity [13]: 100%
O=C(CCNc1cc(Cl)cc(Cl)c1)NO	46 to 110	0.043	Ki [5]: 1.57 µM; IC50 [3]: 3.9 µM; Activity [7]: 92.3%; LD50 at 336 h [8]: 2980 mg/kg; Activity [9]: 100%; Activity [10]: Active; Ki [11]: 0.153 µM; Activity [13]: 100%
CC(=O)NO [ACETOHYDROXAMIC ACID]	46 to 110		IC50 [3]: 172 µM; Activity [7]: 44.4%; Activity [10]: Active
Cc1cc(C)cc(NCC(=O)NO)c1	46 to 110	2.12	
O=C(CCNc1ccc(Cl)c(Cl)c1)NO	46 to 110	0.71	IC50 [3]: 38.9 µM
Cc1ccc(NCC(=O)NO)cc1	46 to 110	3.91	
O=C(CNc1ccc(F)cc1)NO	46 to 110	7.41	
COc1cccc(NCC(=O)NO)c1	46 to 110	21.8	
O=C(CNc1ccc(Cl)cc1)NO	46 to 110	2.47	
